Screening results as filed in PubChem BioAssay.
PAD4 FP inh: inhibitors of human PAD4. recombinant PAD4, RCA probe fluorescence polarization. inhibition, % at 6.36 µM. 330,000 tested, 0.41% active. AID 485272;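 active means percent inhibition above a cutoff equal to the mean of all tested compounds plus 3 SD, cut at about 15% in these data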
Target sequence (Q9UM07 whole entry, looked up): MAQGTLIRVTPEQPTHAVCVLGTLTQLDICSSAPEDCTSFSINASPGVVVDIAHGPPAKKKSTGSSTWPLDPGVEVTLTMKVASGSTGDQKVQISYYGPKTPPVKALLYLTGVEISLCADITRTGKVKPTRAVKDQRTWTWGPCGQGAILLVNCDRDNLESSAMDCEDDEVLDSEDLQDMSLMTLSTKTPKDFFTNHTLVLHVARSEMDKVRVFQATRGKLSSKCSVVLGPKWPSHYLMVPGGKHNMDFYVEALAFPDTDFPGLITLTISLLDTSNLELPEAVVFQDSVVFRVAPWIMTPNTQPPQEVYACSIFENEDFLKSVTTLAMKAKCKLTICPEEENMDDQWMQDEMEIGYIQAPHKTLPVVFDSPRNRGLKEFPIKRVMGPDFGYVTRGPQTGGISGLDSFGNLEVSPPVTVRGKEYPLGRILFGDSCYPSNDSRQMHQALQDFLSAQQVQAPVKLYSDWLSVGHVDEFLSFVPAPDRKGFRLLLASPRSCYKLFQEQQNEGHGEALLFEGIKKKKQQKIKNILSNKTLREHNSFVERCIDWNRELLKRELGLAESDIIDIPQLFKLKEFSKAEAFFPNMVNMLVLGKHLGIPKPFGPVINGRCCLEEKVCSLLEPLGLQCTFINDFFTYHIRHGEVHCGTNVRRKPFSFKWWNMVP
Fh CTSL1 inh: cathepsin L1 inhibition, PFM18AAP counter-screen | 300,000 tested, 0.49% active | inhibition, % at 5.96 µM | recombinant F. hepatica cathepsin L1, Z-Leu-Arg-MCA fluorescence;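 active means inhibition above the mean of all tested compounds plus 3 SD, set per screening campaign, cut at about 17% in these data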
GSTO1 inh: blocks human GSTO1 in RBBP9 counter-screen. P78417. recombinant GSTO1, activity-based probe fluorescence polarization. inhibition, % at 5.96 µM. 300,000 tested, 1.1% active;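 active means inhibition above the campaign mean inhibition plus 3 SD, cut at about 35% in these data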
TDP2 absorb: TDP2 (human) inhibition, absorbance primary screen. O95551. recombinant TDP2, T5PNP hydrolysis, p-nitrophenol absorbance 415 nm. inhibition, % at 12.8 µM. 370,000 tested, 0.34% active. AID 720702;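 active means inhibition above the mean of all tested compounds plus 3 SD, set per campaign, cut at about 25% in these data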
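Assay system: recombinant human TDP2 / Reagent: T5PNP substrate at 5 mM, a TopII-DNA adduct mimic / Measured by: epi absorbance from released p-nitrophenol / Evaluation: % inhibition relative to enzyme-containing and enzyme-free wells / Control set: enzyme-free and DMSO wells / Replicates: each compound tested once, singlicate / Schedule: enzyme reaction with compound for 2 h at 37 °C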
PRMT1 FP inh: PRMT1 (human) inhibition, primary screen; AID 652257; inhibition, % at 2.79 µM; recombinant PRMT1, activity-based probe fluorescence polarization; Q99873; 370,000 tested, 1.3% active;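 active means inhibition above about 21% made by adding two undisclosed values, limit read from the data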
PRMT1 confirm: confirmation of human PRMT1 inhibitors; inhibition, % at 2.79 µM; 3,300 tested, 42% active; AID 687036; shares compounds with PRMT1 FP inh; recombinant His-PRMT1, activity-based probe fluorescence polarization;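 active means mean inhibition across replicates above the hit cutoff derived for the earlier primary screen, cut at about 22% in these data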
TDP2 confirm: human TDP2 inhibition, confirmation. shares compounds with TDP2 absorb. recombinant human TDP2, absorbance read-out. inhibition, % at 12.8 µM. 1,100 tested, 22% active; in the data active means inhibition above about 25%
A number is an active result; - = inactive; . = no result given. An excerpt weighted towards active compounds, which were near 2.5% of everything screened.

SMILES	PAD4 FP inh	Fh CTSL1 inh	GSTO1 inh	TDP2 absorb	PRMT1 FP inh	PRMT1 confirm	TDP2 confirm
COc1ccc(S(=O)(=O)n2nc(OC(=O)c3ccccc3)cc2N)cc1	-	-	-	-	-	.	.
CS(=O)(=O)N1CCC[C@]2(CC[C@H](CCC#N)O2)C1	.	.	.	-	-	.	.
COc1ccc(C(=O)Nc2cc(C(=O)c3ccccc3)c(C)oc2=O)cc1	-	18	-	-	57	-	.
Cc1ccc(/C=C/C(=O)Nc2nccs2)o1	-	-	-	26	29	-	-
O=C(Nc1cccc(F)c1)/C(=C/c1ccco1)NC(=O)c1ccco1	-	-	-	-	30	-	.
O=C1C(NC(=O)N2c3ccccc3C=Cc3ccccc32)CCCCN1Cc1cccc(C(F)(F)F)c1 (centres undefined)	.	.	.	-	-	.	.
CC(/C=N/n1c(-c2ccncc2)n[nH]c1=S)=C\c1ccco1	-	-	-	-	27	-	.
O=C(NC(NC(=O)c1ccccc1)c1cccc([N+](=O)[O-])c1)c1ccccc1	-	-	-	-	-	.	.
Cc1oc2c(cc(NS(=O)(=O)c3ccc(Cl)cc3)c3ccccc32)c1C(=O)O	.	.	.	-	-	.	.
CCCCN1CCN(C2=Nc3ccccc3Sc3ccccc32)CC1	.	.	.	-	-	.	.
Cc1ccc(O)c(NC(=O)/C=C/C(=O)O)c1	-	-	-	-	-	.	.
CC(C)c1csc(CN2CCC(C(=O)Nc3cccc(-c4ccco4)c3)CC2)n1	.	.	.	-	27	-	.
CCOc1ccc(N2C(=O)CC(N3CCC(NC(=O)Nc4ccccc4)CC3)C2=O)cc1 (centres undefined)	-	-	-	-	64	-	.
CCOc1ccc(N2C(=O)CNC2=S)cc1	-	-	-	-	-	.	.
COc1ccc(S[C@]2(C(=O)N3CCCC3)CC(=O)N(c3ccsc3)[C@@H]2c2ccc(OC)cc2)cc1	.	.	.	-	-	.	.
O=C(CSC1=NNC(c2ccccn2)S1)Nc1ccccc1 (centres undefined)	-	-	-	-	66	46	.
O=C1CCCC2=C1C(c1cccc(Br)c1)n1nc(-c3ccco3)nc1N2 (centres undefined)	-	-	-	-	37	-	.
O=C1NC(=S)S/C1=C\C=C\c1ccc([N+](=O)[O-])o1	.	.	.	30	43	28	-
Cc1c(O)nc(SC2CC(=O)N(c3ccccc3)C2=O)[nH]c1=O (centres undefined)	-	-	-	-	-	.	.
COc1ccc(S[C@]2(C(=O)N3CCOCC3)CC(=O)N(c3ccc(Cl)cc3)[C@@H]2c2ccc(OC)cc2)cc1	.	.	.	-	-	.	.
NC(=O)C1CCN(c2nc(-c3ccc(OCc4ccccc4)cc3)cs2)CC1	.	.	.	-	-	.	.
CCOC(=O)C1(CCOC)CCN(C(=O)c2sccc2C)CC1	-	-	-	26	-	.	-
CC(C)[C@H]1Cn2nnc(-c3ccccc3)c2Cn2c3ccccc3c(=O)n21	.	.	.	-	-	.	.
COc1ccccc1/C=C/C=N/n1c(-c2cc(-c3ccccc3)n[nH]2)n[nH]c1=S	-	-	-	-	26.1	22.6	.
Cc1cc(C)c(NC(=O)/C=C\C(=O)O)c(Cl)c1	-	-	-	-	28	-	.
SMILES	PAD4 FP inh	Fh CTSL1 inh	GSTO1 inh	TDP2 absorb	PRMT1 FP inh	PRMT1 confirm	TDP2 confirm
COC(=O)[C@]12C[C@H](CC(=O)NCC34CC5CC(CC(C5)C3)C4)C(=O)N(CCC3=CCCCC3)C1=C[C@H](C1CCCC1)O[C@@H]2C	.	.	.	-	-	.	.
CC(/C=N/n1c(COc2ccccc2)n[nH]c1=S)=C\c1ccccc1	-	-	-	-	27	-	.
Cc1cc(NC(=O)c2ccc3nc(C)sc3c2)no1	-	-	-	-	31	-	.
CN(C)c1ccc2nc3ccc(=O)cc-3sc2c1	.	.	.	31	60	35	-
Cc1cc(C)c(NS(=O)(=O)c2ccc3c(c2)oc(=O)n3C)c(C)c1	.	.	.	-	-	.	.
COC(=O)C(C)Sc1n[nH]c(=S)s1 (centres undefined)	-	-	-	-	35	-	.
COc1ccc(/C=C2\N=C(c3ccc(C)cc3)OC2=O)cc1	-	-	-	-	-	.	.
COc1ccccc1NS(=O)(=O)c1cc(N2Cc3ccccc3C2=N)ccc1N1CCOCC1	-	-	-	-	27	-	.
CC(COc1ccc(Cl)cc1)CN1CCC(C(O)(c2ccccc2)c2ccccc2)CC1 (centres undefined)	.	.	.	-	-	.	.
N#Cc1cc2c([nH]c1=O)CCCC2	-	-	-	-	-	.	.
Cc1ccc(C)c(-n2c3nc(=O)[nH]c(=O)c-3cc3cc([N+](=O)[O-])ccc32)c1	-	-	-	52	26	-	40
CN(C)CCNc1ccc2ncn3c4ccc(O)cc4c(=O)c1c23	.	.	.	31	67	88	-
C[n+]1c2cc(N)ccc2cc2ccc(N)cc21	.	.	.	29	147	142	28
Cc1c(N)cc(N)cc1C(=O)O	-	-	-	31	32	-	-
CCN1CCCCC(NC(C)=O)C1=O (centres undefined)	.	.	.	-	-	.	.
O=C(CCc1ccccc1)N[C@H]1[C@@H](OC(=O)c2ccc([N+](=O)[O-])cc2)CCC[C@]12C(=O)N(Cc1ccccc1)c1ccccc12	.	.	.	-	-	.	.
O=C(O)/C=C/C(=O)Nc1ccc(SC(F)(F)F)cc1	-	-	-	-	-	.	.
Cn1c(CNc2ccc(O)cc2)nc2ccccc21	-	-	-	35	39	-	-
CCOc1ccc(C2CC(=O)NC(SC)=C2C#N)cc1 (centres undefined)	-	-	-	-	-	.	.
O=S(=O)(c1ccc(CN2CCOCCOCCN(Cc3ccc(S(=O)(=O)C(F)(F)F)cc3)CCOCC2)cc1)C(F)(F)F	.	.	.	-	-	.	.
CC(C)c1ccc(N2CCN(C(=O)c3ccccc3NC(=O)/C=C\C(=O)O)CC2)cc1	-	-	-	-	-	.	.
O=C(CSC1=NNC(c2ccccn2)S1)Nc1cccc(Cl)c1 (centres undefined)	-	-	-	-	61	41	.
COc1cc2[nH]c(Cl)c([N+](=O)[O-])c2cc1OC	-	-	-	40	30	-	-
Oc1ccc(Nc2ccccc2F)c2cccnc12	.	.	.	36	42	-	-
CC(C)C1NC2(C(=O)c3ccccc3C2=O)C2C(=O)N(c3ccc(F)cc3)C(=O)C12 (centres undefined)	-	-	-	40	33	44	-
CCOC(=O)c1csc(NC(=O)C2CCCN(S(=O)(=O)c3cccs3)C2)n1 (centres undefined)	.	.	.	-	-	.	.
COc1ccc(CN2CN3CCc4ccccc4C3CS2(=O)=O)cc1 (centres undefined)	.	.	.	-	-	.	.
O=C(NCCCO)c1ccc2nc(-c3ccco3)c(-c3ccco3)nc2c1	.	.	.	40	34	44	31
CC1OC2CC(=O)OC2C2=C1C(=O)c1c(O)cccc1C2=O (centres undefined)	.	.	.	42	90	73	44
